Data from ChEMBL document CHEMBL1212734, “In vitro pharmacodynamics of levofloxacin and other aerosolized antibiotics under multiple conditions relevant to chronic pulmonary infection in cystic fibrosis” (2010).
≈ marks a conversion by molar mass, not a printed value.

How the values were obtained:
Format in all cases: functional
[1] = system: Achromobacter xylosoxidans; experiment: Antibacterial activity against Alcaligenes xylosoxidans by broth dilution method
Pseudomonas aeruginosa [2] = experiment: Antibacterial activity against Pseudomonas aeruginosa PA1042 assessed as time required for reduction of bacterial load to 3 log CFU/ml at 2 mg/ml up to 48 hrs by time-kill assay
How it was run: (§1)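 Overnight cultures were diluted and grown at 37°C to OD600 ≈0.3, then set at 5 × 10^5–1 × 10^6 CFU/ml in 10 ml CAMHB. Drug was added at 0.2, 0.6 or 2.0 mg/ml, and cultures were shaken at 37°C. Samples taken at 0, 0.5, 1, 2, 4, 8 and 24 h were washed twice in CAMHB, diluted in saline and plated on Mueller-Hinton agar. Plates were incubated up to 48 h before colony counting.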

Pseudomonas aeruginosa [3] = experiment: Antibacterial activity against Pseudomonas aeruginosa PA1036 assessed as time required for reduction of bacterial load to 3 log CFU/ml at 2 mg/ml up to 48 hrs by time-kill assay; how it was run: as §1
Pseudomonas aeruginosa [4] = experiment: Antibacterial activity against Pseudomonas aeruginosa PA1042 assessed as time required for reduction of bacterial load to 3 log CFU/ml at 0.2 mg/ml up to 48 hrs by time-kill assay; how it was run: as §1
Pseudomonas aeruginosa [5] = experiment: Antibacterial activity against Pseudomonas aeruginosa PA1042 assessed as time required for reduction of bacterial load to 3 log CFU/ml at 0.6 mg/ml up to 48 hrs by time-kill assay; how it was run: as §1
Pseudomonas aeruginosa [6] = experiment: Antibacterial activity against Pseudomonas aeruginosa PA1054 assessed as time required for reduction of bacterial load to 3 log CFU/ml at 2 mg/ml up to 48 hrs by time-kill assay; how it was run: as §1
Pseudomonas aeruginosa [7] = experiment: Antibacterial activity against Pseudomonas aeruginosa PA861 assessed as time required for reduction of bacterial load to 3 log CFU/ml at 2 mg/ml up to 48 hrs by time-kill assay; how it was run: as §1
Pseudomonas aeruginosa [8] = experiment: Antibacterial activity against Pseudomonas aeruginosa ATCC 27853 assessed as time required for reduction of bacterial load to 3 log CFU/ml at 0.6 mg/ml up to 48 hrs by time-kill assay
Pseudomonas aeruginosa [9] = experiment: Antibacterial activity against Pseudomonas aeruginosa PA1022 assessed as time required for reduction of bacterial load to 3 log CFU/ml at 2 mg/ml up to 48 hrs by time-kill assay; how it was run: as §1
Pseudomonas aeruginosa [10] = experiment: Antibacterial activity against Pseudomonas aeruginosa PA5020 by broth dilution method
Pseudomonas aeruginosa [11] = experiment: Antibacterial activity against Pseudomonas aeruginosa PA5026 assessed as time required for reduction of bacterial load to 3 log CFU/ml at 2 mg/ml up to 48 hrs by time-kill assay; how it was run: as §1
Pseudomonas aeruginosa [12] = experiment: Antibacterial activity against Pseudomonas aeruginosa PA880 by broth dilution method
How it was run: (§2)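 Broth microdilution MIC per CLSI reference method; twofold serial dilutions in cation-adjusted Mueller-Hinton broth. […] Endpoint read by OD600 and confirmed visually.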

Pseudomonas aeruginosa [13] = experiment: Antibacterial activity against Pseudomonas aeruginosa PA1054 assessed as time required for reduction of bacterial load to 3 log CFU/ml at 0.2 mg/ml up to 48 hrs by time-kill assay; how it was run: as §1
Pseudomonas aeruginosa [14] = experiment: Antibacterial activity against Pseudomonas aeruginosa PA880 assessed as time required for reduction of bacterial load to 3 log CFU/ml at 0.2 mg/ml up to 48 hrs by time-kill assay; how it was run: as §1
Pseudomonas aeruginosa [15] = experiment: Antibacterial activity against Pseudomonas aeruginosa PA1022 by broth dilution method
Pseudomonas aeruginosa [16] = experiment: Antibacterial activity against Pseudomonas aeruginosa by broth dilution method; how it was run: as §2
Pseudomonas aeruginosa [17] = experiment: Antibacterial activity against Pseudomonas aeruginosa PA5026 assessed as time required for reduction of bacterial load to 3 log CFU/ml at 0.2 mg/ml up to 48 hrs by time-kill assay; how it was run: as §1
Pseudomonas aeruginosa [18] = experiment: Antibacterial activity against Pseudomonas aeruginosa ATCC 27853 assessed as time required for reduction of bacterial load to 3 log CFU/ml at 0.2 mg/ml up to 48 hrs by time-kill assay
Pseudomonas aeruginosa [19] = experiment: Antibacterial activity against Pseudomonas aeruginosa PA5043 assessed as time required for reduction of bacterial load to 3 log CFU/ml at 0.6 mg/ml up to 48 hrs by time-kill assay; how it was run: as §1
Pseudomonas aeruginosa [20] = experiment: Antibacterial activity against Pseudomonas aeruginosa PA881 assessed as time required for reduction of bacterial load to 3 log CFU/ml at 0.2 mg/ml up to 48 hrs by time-kill assay; how it was run: as §1
Pseudomonas aeruginosa [21] = experiment: Antibacterial activity against Pseudomonas aeruginosa PA5043 by broth dilution method; how it was run: as §2
Pseudomonas aeruginosa [22] = experiment: Antibacterial activity against Pseudomonas aeruginosa PA1042 by broth dilution method; how it was run: as §2
Pseudomonas aeruginosa [23] = experiment: Antibacterial activity against Pseudomonas aeruginosa PA5063 assessed as inhibition of biofilm formation by microtiter plate reader assay
How it was run: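 Biofilms of cystic fibrosis P. aeruginosa isolates were grown and tested by a previously described method. The endpoint was the biofilm inhibitory concentration, the drug level that prevents biofilm cell growth, compared against planktonic broth-microdilution MICs.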

Pseudomonas aeruginosa [24] = experiment: Antibacterial activity against Pseudomonas aeruginosa PA881 assessed as time required for reduction of bacterial load to 3 log CFU/ml at 0.6 mg/ml up to 48 hrs by time-kill assay; how it was run: as §1
Pseudomonas aeruginosa [25] = experiment: Antibacterial activity against Pseudomonas aeruginosa ATCC 27853 by broth dilution method; how it was run: as §2
Pseudomonas aeruginosa [26] = experiment: Antibacterial activity against Pseudomonas aeruginosa PA1036 by broth dilution method; how it was run: as §2
Pseudomonas aeruginosa [27] = experiment: Antibacterial activity against Pseudomonas aeruginosa PA880 assessed as time required for reduction of bacterial load to 3 log CFU/ml at 2 mg/ml up to 48 hrs by time-kill assay; how it was run: as §1
Pseudomonas aeruginosa [28] = experiment: Antibacterial activity against Pseudomonas aeruginosa PA899 by broth dilution method; how it was run: as §2
Burkholderia cepacia = experiment: Antibacterial activity against Burkholderia cepacia clinical isolates by broth dilution method
Pseudomonas aeruginosa [29] = experiment: Antibacterial activity against Pseudomonas aeruginosa PAM1032 overexpressing multidrug efflux pump MexAB-OprM by broth dilution method

C[C@H]1[C@H](NC(=O)/C(=N\OC(C)(C)C(=O)O)c2csc(N)n2)C(=O)N1S(=O)(=O)O [AZTREONAM]
MIC50 [1]: 64 µg/mL (≈ 147 µM)
MIC90 [1]: > 128 µg/mL
Time (Pseudomonas aeruginosa [2]): 2 h
Time (Pseudomonas aeruginosa [3]): 24 h
Time (Pseudomonas aeruginosa [4]): 8 h
Time (Pseudomonas aeruginosa [5]): 4 h
Time (Pseudomonas aeruginosa [6]): 24 h
Time (Pseudomonas aeruginosa [7]): 24 h
Time (Pseudomonas aeruginosa [8]): 24 h
Time (Pseudomonas aeruginosa [9]): 24 h
MIC (Pseudomonas aeruginosa [10]): 64 µg/mL (≈ 147 µM)
Time (Pseudomonas aeruginosa [11]): >24 h
MIC (Pseudomonas aeruginosa [12]): 0.5 µg/mL (≈ 1.15 µM)
Time (Pseudomonas aeruginosa [13]): 24 h
Time (Pseudomonas aeruginosa [14]): 4 h
MIC (Pseudomonas aeruginosa [15]): 16 µg/mL (≈ 36.7 µM)
MIC50 (Pseudomonas aeruginosa [16]): 4 µg/mL (≈ 9.19 µM)
MIC90 (Pseudomonas aeruginosa [16]): 128 µg/mL (≈ 294 µM)
Time (Pseudomonas aeruginosa [17]): >24 h
Time (Pseudomonas aeruginosa [18]): 24 h
Time (Pseudomonas aeruginosa [19]): 2 h
Time (Pseudomonas aeruginosa [20]): 8 h
MIC (Pseudomonas aeruginosa [21]): 1 µg/mL (≈ 2.3 µM)
MIC (Pseudomonas aeruginosa [22]): 0.5 µg/mL (≈ 1.15 µM)
BBC (Pseudomonas aeruginosa [23]): >256 µg/mL
Time (Pseudomonas aeruginosa [24]): 8 h
MIC (Pseudomonas aeruginosa [25]): 4 µg/mL (≈ 9.19 µM)
MIC (Pseudomonas aeruginosa [26]): 32 µg/mL (≈ 73.5 µM)
Time (Pseudomonas aeruginosa [27]): 4 h
MIC (Pseudomonas aeruginosa [28]): 8 µg/mL (≈ 18.4 µM)

C[C@H]1COc2c(N3CCN(C)CC3)c(F)cc3c(=O)c(C(=O)O)cn1c23.C[C@H]1COc2c(N3CCN(C)CC3)c(F)cc3c(=O)c(C(=O)O)cn1c23.O [LEVOFLOXACIN]
MIC50 [1]: 4 µg/mL
MIC90 [1]: 16 µg/mL
Time (Pseudomonas aeruginosa [2]): <=0.5 hr
Time (Pseudomonas aeruginosa [3]): <=0.5 hr
Time (Pseudomonas aeruginosa [4]): <=0.5 hr
Time (Pseudomonas aeruginosa [5]): <=0.5 hr
Time (Pseudomonas aeruginosa [6]): <=0.5 hr
Time (Pseudomonas aeruginosa [7]): <=0.5 hr
Time (Pseudomonas aeruginosa [8]): <=0.5 hr
Time (Pseudomonas aeruginosa [9]): <=0.5 hr
MIC (Pseudomonas aeruginosa [10]): 16 µg/mL
Time (Pseudomonas aeruginosa [11]): <=0.5 hr
Time (Pseudomonas aeruginosa [13]): <=0.5 hr
Time (Pseudomonas aeruginosa [14]): <=0.5 hr
MIC50 (Pseudomonas aeruginosa [16]): 2 µg/mL
MIC90 (Pseudomonas aeruginosa [16]): 8 µg/mL
Time (Pseudomonas aeruginosa [17]): <=0.5 hr
Time (Pseudomonas aeruginosa [18]): <=0.5 hr
Time (Pseudomonas aeruginosa [19]): <=0.5 hr
Time (Pseudomonas aeruginosa [20]): <=0.5 hr
MIC50 (Burkholderia cepacia): 4 µg/mL
MIC90 (Burkholderia cepacia): 32 µg/mL
BBC (Pseudomonas aeruginosa [23]): 1 µg/mL
Time (Pseudomonas aeruginosa [24]): <=0.5 hr
MIC (Pseudomonas aeruginosa [26]): 8 µg/mL
Time (Pseudomonas aeruginosa [27]): <=0.5 hr
MIC (Pseudomonas aeruginosa [28]): 0.5 µg/mL

NC[C@H]1O[C@H](O[C@H]2[C@H](O)[C@@H](O[C@H]3O[C@H](CO)[C@@H](O)[C@H](N)[C@H]3O)[C@H](N)C[C@@H]2N)[C@H](N)C[C@@H]1O [TOBRAMYCIN]
MIC50 [1]: > 32 µg/mL
MIC90 [1]: > 32 µg/mL
Time (Pseudomonas aeruginosa [2]): <=0.5 hr
Time (Pseudomonas aeruginosa [3]): <=0.5 hr
Time (Pseudomonas aeruginosa [4]): 1 h
Time (Pseudomonas aeruginosa [5]): 1 h
Time (Pseudomonas aeruginosa [6]): <=0.5 hr
Time (Pseudomonas aeruginosa [7]): 4 h
Time (Pseudomonas aeruginosa [8]): <=0.5 hr
Time (Pseudomonas aeruginosa [9]): 4 h
MIC (Pseudomonas aeruginosa [10]): 8 µg/mL (≈ 17.1 µM)
Time (Pseudomonas aeruginosa [11]): <=0.5 hr
MIC (Pseudomonas aeruginosa [12]): 1 µg/mL (≈ 2.14 µM)
Time (Pseudomonas aeruginosa [13]): <=0.5 hr
Time (Pseudomonas aeruginosa [14]): <=0.5 hr
MIC (Pseudomonas aeruginosa [15]): > 32 µg/mL
MIC50 (Pseudomonas aeruginosa [16]): 2 µg/mL (≈ 4.28 µM)
MIC90 (Pseudomonas aeruginosa [16]): > 32 µg/mL
Time (Pseudomonas aeruginosa [17]): 2 h
Time (Pseudomonas aeruginosa [18]): <=0.5 hr
Time (Pseudomonas aeruginosa [19]): 1 h
Time (Pseudomonas aeruginosa [20]): <=0.5 hr
MIC (Pseudomonas aeruginosa [21]): 8 µg/mL (≈ 17.1 µM)
MIC50 (Burkholderia cepacia): > 32 µg/mL
MIC90 (Burkholderia cepacia): > 32 µg/mL
MIC (Pseudomonas aeruginosa [22]): 0.5 µg/mL (≈ 1.07 µM)
BBC (Pseudomonas aeruginosa [23]): 2 µg/mL
Time (Pseudomonas aeruginosa [24]): <=0.5 hr
MIC (Pseudomonas aeruginosa [29]): 0.25 µg/mL (≈ 0.535 µM)
MIC (Pseudomonas aeruginosa [25]): 0.25 µg/mL (≈ 0.535 µM)
MIC (Pseudomonas aeruginosa [26]): 1 µg/mL (≈ 2.14 µM)
Time (Pseudomonas aeruginosa [27]): <=0.5 hr
MIC (Pseudomonas aeruginosa [28]): 0.25 µg/mL (≈ 0.535 µM)
